The values below come from ChEMBL document CHEMBL2380248, “Matrix metalloproteinase inhibitors based on the 3-mercaptopyrrolidine core” (J Med Chem, 2013).

The nature of data set [1]: Cytotoxicity against human MSC assessed as reduction in cell number at 100 uM after 24 hrs by trypan blue staining-based hemocytometric analysis relative to control. Details: scale not given: the % may be the effect or the level left. Summed up:
(§1)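 Low-passage hMSCs grown in αMEM with L-glutamine, penicillin, streptomycin, 20% FBS at 37°C, 5% CO2; fed every three days to 75% confluency, then given fresh media with inhibitor (log panel 1 μM to 100 μM, constant final DMSO) for 24 h. Cells washed with PBS, trypsinized, pelleted, Trypan Blue counted by hemocytometer; normalized to control, triplicate, mean ± SEM; >20% killing deemed cytotoxic.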

A short description of data set [2]: Cytotoxicity against human MSC assessed as cell killing up to 100 uM after 24 hrs by trypan blue staining-based hemocytometric analysis relative to control. Summed up: as §1
Data set [3] is described as follows: Stability of the compound in alpha-modified minimum essential medium at 10000 x IC50 up to 72 hrs in presence of fetal bovine serum. Format: ADME. As to conditions: cattle. In a few lines:
(§2)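 Aliquots then incubated 30 min with MMP-9 (final ~1 nM) in HEPES buffer before substrate addition; relative rates (νi/νo) taken in triplicate and plotted versus time; mean ± SEM.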

Data set [4] deals with Matrix metalloproteinase-14 (Homo sapiens, UniProt P50281). In words: Inhibition of MMP-14 (unknown origin) using Mca-PLGLDpa-AR-NH2 as substrate preincubated for 30 mins by fluorescence assay. As to conditions: read-out: Ki(app). In a few lines:
(§3)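 Fluorogenic assay at 25°C in 50 mM HEPES pH 7.5, 10 mM CaCl2, 200 mM NaCl, 0.01% Brij-35, 5 μM TCEP. Inhibitor in DMSO preincubated 30 min with enzyme (0.2–7 nM), then started with Mca-PLGLDpa-AR-NH2 (4 μL of […] in 50% DMSO); product release followed at λex 328/λem 393 nm.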

In another data set the target is Collagenase 3 (Homo sapiens, UniProt P45452). In words: Inhibition of MMP-13 (unknown origin) using Mca-PLGLDpa-AR-NH2 as substrate preincubated for 30 mins by fluorescence assay. As to conditions: read-out: Ki(app). Summed up: as §3
For data set [5], the target named is T1, Matrix metalloproteinase-9 (Homo sapiens, UniProt P14780). In words: Inhibition of MMP-9 (unknown origin) using Mca-PLGLDpa-AR-NH2 as substrate preincubated for 30 mins by fluorescence assay. The following applies: read-out: Ki(app). In a few lines:
as §3

A further data set addresses T2, Matrilysin (Homo sapiens, UniProt P09237).
T2 sequence (P09237 whole entry): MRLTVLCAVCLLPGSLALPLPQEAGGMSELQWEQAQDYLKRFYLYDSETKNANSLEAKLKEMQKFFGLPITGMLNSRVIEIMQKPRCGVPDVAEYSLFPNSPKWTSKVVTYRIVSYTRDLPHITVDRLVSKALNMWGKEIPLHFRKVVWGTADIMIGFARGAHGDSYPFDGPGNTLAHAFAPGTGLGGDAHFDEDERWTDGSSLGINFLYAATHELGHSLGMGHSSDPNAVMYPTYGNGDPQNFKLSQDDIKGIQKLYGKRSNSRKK
The data set can be described thus: Inhibition of MMP-7 (unknown origin) using Mca-PLGLDpa-AR-NH2 as substrate preincubated for 30 mins by fluorescence assay. As to conditions: read-out: Ki(app). Summed up: as §3

Data set [6] has as its target 72 kDa type IV collagenase (Homo sapiens, UniProt P08253). The data set can be described thus: Inhibition of MMP-2 (unknown origin) using Mca-PLGLDpa-AR-NH2 as substrate preincubated for 30 mins by fluorescence assay. The following applies: read-out: Ki(app). Summed up:
as §3

The target in another data set is T3, Interstitial collagenase (Homo sapiens, UniProt P03956).
T3 sequence (P03956 whole entry): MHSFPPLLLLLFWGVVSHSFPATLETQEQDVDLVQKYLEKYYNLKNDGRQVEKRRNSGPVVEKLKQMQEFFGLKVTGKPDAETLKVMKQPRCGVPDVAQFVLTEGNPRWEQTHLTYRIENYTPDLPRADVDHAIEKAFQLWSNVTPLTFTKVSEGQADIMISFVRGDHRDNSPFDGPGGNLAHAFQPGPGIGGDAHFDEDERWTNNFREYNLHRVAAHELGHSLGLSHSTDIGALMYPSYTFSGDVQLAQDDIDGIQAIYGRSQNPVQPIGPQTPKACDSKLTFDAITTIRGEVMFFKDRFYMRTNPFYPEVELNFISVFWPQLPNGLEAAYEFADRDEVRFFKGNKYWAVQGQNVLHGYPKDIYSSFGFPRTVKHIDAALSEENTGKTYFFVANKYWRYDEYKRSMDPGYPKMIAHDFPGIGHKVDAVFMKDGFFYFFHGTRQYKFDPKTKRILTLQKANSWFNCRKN
In words: Inhibition of MMP-1 (unknown origin) using Mca-PLGLDpa-AR-NH2 as substrate preincubated for 30 mins by fluorescence assay. As to conditions: read-out: Ki(app). Summed up:
as §3

A further data set addresses Stromelysin-1 (Homo sapiens, UniProt P08254). The data set can be described thus: Inhibition of MMP-3 (unknown origin) using Mca-PLGLDpa-AR-NH2 as substrate preincubated for 30 mins by fluorescence assay. The following applies: read-out: Ki(app). Summed up:
as §3

The target of data set [7] is T1, Matrix metalloproteinase-9. In words: Inhibition of MMP-9 (unknown origin) at 10000 x IC50 incubated up to 72 hrs prior to enzyme addition measured after 30 mins in presence of 20% fetal bovine serum. Summed up: as §2

Calls of active or inactive are those of the source. The calls are words filed in the database; no cut-off is given here. Bounds are passed on as bounds.

72 kDa type IV collagenase, sequence (P08253 whole entry): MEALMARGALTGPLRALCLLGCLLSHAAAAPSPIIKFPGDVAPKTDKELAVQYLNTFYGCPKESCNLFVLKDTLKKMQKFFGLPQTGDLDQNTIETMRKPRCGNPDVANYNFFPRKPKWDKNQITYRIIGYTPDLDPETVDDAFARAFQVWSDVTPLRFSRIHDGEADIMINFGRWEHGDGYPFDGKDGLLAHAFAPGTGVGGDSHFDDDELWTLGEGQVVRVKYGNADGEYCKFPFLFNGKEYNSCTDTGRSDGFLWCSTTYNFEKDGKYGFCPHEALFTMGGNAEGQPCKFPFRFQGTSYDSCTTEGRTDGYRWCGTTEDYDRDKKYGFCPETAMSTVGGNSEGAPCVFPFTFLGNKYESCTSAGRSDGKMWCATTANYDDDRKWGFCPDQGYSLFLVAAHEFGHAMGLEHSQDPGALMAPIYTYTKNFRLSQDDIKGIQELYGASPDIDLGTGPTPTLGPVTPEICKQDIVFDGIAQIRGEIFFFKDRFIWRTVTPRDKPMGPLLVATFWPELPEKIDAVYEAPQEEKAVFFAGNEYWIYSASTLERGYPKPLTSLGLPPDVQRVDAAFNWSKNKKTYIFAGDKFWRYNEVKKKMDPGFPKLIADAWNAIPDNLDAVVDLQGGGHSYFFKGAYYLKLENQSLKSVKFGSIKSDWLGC
T1 sequence (P14780 whole entry): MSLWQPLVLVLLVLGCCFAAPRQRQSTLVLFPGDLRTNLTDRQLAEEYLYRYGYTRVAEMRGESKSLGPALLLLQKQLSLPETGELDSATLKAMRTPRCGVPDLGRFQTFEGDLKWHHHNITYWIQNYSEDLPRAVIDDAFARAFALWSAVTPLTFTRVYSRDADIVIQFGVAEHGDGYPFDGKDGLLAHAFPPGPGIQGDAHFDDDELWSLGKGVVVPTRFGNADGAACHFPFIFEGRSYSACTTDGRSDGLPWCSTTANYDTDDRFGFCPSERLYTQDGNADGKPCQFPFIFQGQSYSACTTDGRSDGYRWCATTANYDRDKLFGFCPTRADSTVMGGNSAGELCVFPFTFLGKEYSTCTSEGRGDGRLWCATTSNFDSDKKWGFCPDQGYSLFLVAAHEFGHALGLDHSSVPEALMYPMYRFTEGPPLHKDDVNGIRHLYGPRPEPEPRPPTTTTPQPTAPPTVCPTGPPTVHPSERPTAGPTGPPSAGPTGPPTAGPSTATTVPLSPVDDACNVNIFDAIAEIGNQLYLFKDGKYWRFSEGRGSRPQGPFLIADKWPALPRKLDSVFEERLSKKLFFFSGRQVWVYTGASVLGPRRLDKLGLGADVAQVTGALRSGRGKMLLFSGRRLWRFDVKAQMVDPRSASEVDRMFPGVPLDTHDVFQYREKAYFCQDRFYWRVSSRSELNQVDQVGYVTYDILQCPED
Stromelysin-1, sequence (P08254 whole entry): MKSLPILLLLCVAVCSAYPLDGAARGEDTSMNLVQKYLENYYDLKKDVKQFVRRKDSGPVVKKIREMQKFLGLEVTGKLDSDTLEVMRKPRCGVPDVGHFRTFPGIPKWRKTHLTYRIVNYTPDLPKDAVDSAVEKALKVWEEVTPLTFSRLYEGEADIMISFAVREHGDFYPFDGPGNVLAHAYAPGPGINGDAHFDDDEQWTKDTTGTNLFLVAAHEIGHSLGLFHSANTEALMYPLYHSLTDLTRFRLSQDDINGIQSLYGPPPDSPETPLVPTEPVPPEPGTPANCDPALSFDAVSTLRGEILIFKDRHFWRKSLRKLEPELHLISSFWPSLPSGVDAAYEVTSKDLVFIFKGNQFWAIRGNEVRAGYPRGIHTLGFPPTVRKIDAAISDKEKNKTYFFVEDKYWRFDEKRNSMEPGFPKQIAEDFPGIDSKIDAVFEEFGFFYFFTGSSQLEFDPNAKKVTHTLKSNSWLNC

With `O=S(=O)(N[C@H]1CCC[C@@H]1S)c1ccc(Oc2ccccc2)cc1` (racemic) [listing 1 of 2 here], the Activity in data set [1] is 40%; in [2], “<= 20%”. The Stability entry in data set [3] was “Stable”. For the same molecule, the Ki in data set [4] was 0.018 µM; at Collagenase 3 it was 0.015 µM; in data set [5] it was 0.025 µM; at Matrilysin it was over 20 µM; in data set [6] it was 0.018 µM; at Interstitial collagenase it was 3.4 µM.

With `O=S(=O)(N[C@H]1CCC[C@@H]1S)c1ccccc1` (racemic), the Ki in data set [4] was 3 µM; on Collagenase 3, 3.4 µM; in [5], 9.6 µM; on Matrilysin it was over 50 µM; at Stromelysin-1, over 200 µM; in [6], 7.2 µM. Besides, at Interstitial collagenase, the Ki is over 20 µM.

Regarding `O=C(NCCN1C(=O)c2ccccc2C1=O)N1C[C@H](NS(=O)(=O)c2ccc(Oc3ccccc3)cc2)[C@@H](S)C1` (racemic), the Activity result in data set [2] is recorded as “<= 20%”. The Ki on Matrilysin was over 12 µM.

On to `CC(=O)NCCCCCC(=O)N1C[C@H](NS(=O)(=O)c2ccc(Oc3ccccc3)cc2)[C@@H](S)C1` (racemic), for which the Activity entry in [2] is recorded as “<= 20%”. Moreover, the Stability entry in data set [3] was “Stable”. Further, the Ki at Interstitial collagenase is over 6 µM.

As for `NCCCCCC(=O)N1C[C@H](NS(=O)(=O)c2ccc(Oc3ccccc3)cc2)[C@@H](O)C1` (racemic), the Ki was 85 µM in [4]; over 200 µM at Collagenase 3; 30 µM in [5]; over 100 µM on Matrilysin; over 100 µM at Stromelysin-1; 7 µM in [6]. Also, the Ki at Interstitial collagenase is over 50 µM.

For `O=S(=O)(N[C@H]1CCC[C@@H]1O)c1ccc(Oc2ccccc2)cc1` (racemic), the Ki in data set [4] is over 200 µM; at Collagenase 3, 100 µM; in data set [5], 200 µM; at Matrilysin, over 200 µM; on Stromelysin-1 it was over 200 µM; in data set [6], 50 µM. For the same molecule, the Ki at Interstitial collagenase was over 200 µM.

`Cl.NCCCCCC(=O)N1C[C@H](NS(=O)(=O)c2ccc(Oc3ccccc3)cc2)[C@@H](S)C1` (racemic): in data set [2], the Activity result is “<= 20%”. Also, the inhibition result in data set [7] is “Active”. Besides, in [3], the Stability entry is recorded as “Stable”. In addition, the Ki is 0.0066 µM in data set [4], 0.0036 µM in data set [5], 0.0031 µM in data set [6] and over 3 µM on Interstitial collagenase.

In the case of `O=S(=O)(N[C@H]1CCC[C@@H]1S)c1ccc(Oc2ccccc2)cc1` (racemic) [listing 2 of 2 here], in [7], the inhibition result is “Active”.

For the molecule `NC(=O)N1C[C@H](NS(=O)(=O)c2ccc(Oc3ccccc3)cc2)[C@@H](S)C1` (racemic), the Activity result in data set [2] is listed as “<= 20%”. The Stability result in data set [3] is “Stable”. Further, on Matrilysin, the Ki was over 25 µM.

As to `O=S(=O)(N[C@@H]1CCC[C@@H]1S)c1ccc(Oc2ccccc2)cc1`, the Ki was 25 µM in data set [4]; over 100 µM on Collagenase 3; over 1.6 µM in data set [5]; over 200 µM on Matrilysin; over 200 µM at Stromelysin-1; 25 µM in data set [6]. Besides, the Ki at Interstitial collagenase was over 200 µM.

Take `O=S(=O)(N[C@H]1CCC[C@@H]1S)c1ccc(Oc2ccccc2)cc1`: the Ki in [4] was 0.031 µM; on Collagenase 3 it was 0.017 µM; in [5], 0.038 µM; on Matrilysin it was over 100 µM; at Stromelysin-1, over 200 µM; in [6], 0.0046 µM. The Ki at Interstitial collagenase turned out to be 2.1 µM.
